Measured values as given in ChEMBL document CHEMBL1275259, “In vitro antituberculosis activities of ACH-702, a novel isothiazoloquinolone, against quinolone-susceptible and quinolone-resistant isolates” (Antimicrob Agents Chemother, 2010).
pIC50: −log10 of the molar value. In brackets after ≈: the same amount, converted by molar mass.

Legend:
[1] = system: Mycobacterium tuberculosis; assay: Antimicrobial activity against streptomycin-resistant Mycobacterium tuberculosis isolate 8; type: functional
Summary of the method: (§1)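 Broth microdilution MIC in modified 7H10 broth (pH 6.6). Drugs dissolved in DMSO at 1 mg/ml, then serially diluted. Isolates grown 5 to 10 days at 37°C on a rotary shaker, diluted to 100 Klett units and frozen. Final inoculum about 6 × 10^4 CFU/ml (range 1.2 × 10^4 to 2.6 × 10^5). Duplicate wells, sealed, read after about 21 days at 37°C in ambient air.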

[2] = system: Mycobacterium tuberculosis; assay: Antimicrobial activity against isoniazid-resistant Mycobacterium tuberculosis isolate 15; type: functional; summary of the method: as §1
[3] = system: Mycobacterium tuberculosis; assay: Antimicrobial activity against quinolone-resistant Mycobacterium tuberculosis isolate 10; type: functional; summary of the method: as §1
[4] = system: Mycobacterium tuberculosis; assay: Antimicrobial activity against multidrug-resistant Mycobacterium tuberculosis isolate 9; type: functional; summary of the method: as §1
[5] = target: DNA gyrase subunit A (Mycobacterium tuberculosis, UniProt P9WG47, D94G); assay: Inhibition of DNA supercoiling activity of Mycobacterium tuberculosis DNA gyrase subunit A D94G mutant
[6] = system: Mycobacterium tuberculosis; assay: Antimicrobial activity against extensively drug-resistant Mycobacterium tuberculosis isolate 17; type: functional; summary of the method: as §1
[7] = system: Mycobacterium tuberculosis; assay: Antimicrobial activity against quinolone-resistant Mycobacterium tuberculosis isolate 12; type: functional; summary of the method: as §1
[8] = system: Mycobacterium tuberculosis; assay: Antimicrobial activity against multidrug drug-resistant Mycobacterium tuberculosis isolate 20; type: functional; summary of the method: as §1
[9] = target: DNA gyrase subunit A (Mycobacterium tuberculosis, UniProt P9WG47, A90V); assay: Inhibition of DNA supercoiling activitysof Mycobacterium tuberculosis DNA gyrase subunit A A90V mutant
[10] = system: Mycobacterium tuberculosis; assay: Antimicrobial activity against quinolone-resistant Mycobacterium tuberculosis isolate 11; type: functional; summary of the method: as §1
[11] = system: Mycobacterium tuberculosis; assay: Antimicrobial activity against extensively drug-resistant Mycobacterium tuberculosis isolate 18; type: functional; summary of the method: as §1
[12] = system: Mycobacterium tuberculosis; assay: Antimicrobial activity against multidrug-resistant Mycobacterium tuberculosis isolate 19; type: functional; summary of the method: as §1
[13] = system: Mycobacterium tuberculosis; assay: Antimicrobial activity against extensively drug-resistant Mycobacterium tuberculosis isolate 16; type: functional; summary of the method: as §1

| SMILES | MIC [1] [µg/mL] | MIC [2] [µg/mL] | MIC [3] [µg/mL] | MIC [4] [µg/mL] | pIC50 [5] | MIC [6] [µg/mL] | MIC [7] [µg/mL] | MIC [8] [µg/mL] | pIC50 [9] | MIC [10] [µg/mL] | MIC [11] [µg/mL] | MIC [12] [µg/mL] | MIC [13] [µg/mL] |
| --- | --- | --- | --- | --- | --- | --- | --- | --- | --- | --- | --- | --- | --- |
| COc1c(N2CC[C@@H](C(C)(C)N)C2)c(F)cc2c(=O)c3c(=O)[nH]sc3n(C3CC3)c12 | 0.25 (≈ 0.578 µM) | 0.06 (≈ 0.139 µM) | 0.125 (≈ 0.289 µM) | 0.06 (≈ 0.139 µM) | 5.10 | 1 (≈ 2.31 µM) | 1 (≈ 2.31 µM) | 0.03 (≈ 0.0694 µM) | 5.34 | 0.25 (≈ 0.578 µM) | 0.125 (≈ 0.289 µM) | 0.03 (≈ 0.0694 µM) | 0.5 (≈ 1.16 µM) |
| COc1c(N2CCNC(C)C2)c(F)cc2c(=O)c(C(=O)O)cn(C3CC3)c12 (stereo unspecified) [GATIFLOXACIN] | – | – | – | – | 4.36 | – | – | – | 4.55 | – | – | – | – |
| NNC(=O)c1ccncc1 [ISONIAZID] | 0.125 (≈ 0.911 µM) | > 8 | 0.03 (≈ 0.219 µM) | 4 (≈ 29.2 µM) | – | 1 (≈ 7.29 µM) | 0.03 (≈ 0.219 µM) | 2 (≈ 14.6 µM) | – | 0.03 (≈ 0.219 µM) | 2 (≈ 14.6 µM) | 2 (≈ 14.6 µM) | 1 (≈ 7.29 µM) |
| C[C@H]1COc2c(N3CCN(C)CC3)c(F)cc3c(=O)c(C(=O)O)cn1c23 [LEVOFLOXACIN] | – | – | – | – | < 3.52 | – | – | – | < 3.52 | – | – | – | – |
| COc1c(N2C[C@@H]3CCCN[C@@H]3C2)c(F)cc2c(=O)c(C(=O)O)cn(C3CC3)c12 [MOXIFLOXACIN] | 0.06 (≈ 0.149 µM) | 0.06 (≈ 0.149 µM) | > 8 | 0.06 (≈ 0.149 µM) | – | 2 (≈ 4.98 µM) | 8 (≈ 19.9 µM) | 0.03 (≈ 0.0747 µM) | – | 4 (≈ 9.96 µM) | 1 (≈ 2.49 µM) | 0.03 (≈ 0.0747 µM) | 1 (≈ 2.49 µM) |
| CO[C@H]1/C=C/O[C@@]2(C)Oc3c(C)c(O)c4c(O)c(c(/C=N/N5CCN(C)CC5)c(O)c4c3C2=O)NC(=O)/C(C)=C\C=C\[C@H](C)[C@H](O)[C@@H](C)[C@@H](O)[C@@H](C)[C@H](OC(C)=O)[C@@H]1C [RIFAMPIN] | 0.008 (≈ 0.00972 µM) | 0.002 (≈ 0.00243 µM) | 0.004 (≈ 0.00486 µM) | 64 (≈ 77.8 µM) | – | 8 (≈ 9.72 µM) | 0.004 (≈ 0.00486 µM) | 16 (≈ 19.4 µM) | – | 0.03 (≈ 0.0365 µM) | 8 (≈ 9.72 µM) | 64 (≈ 77.8 µM) | 8 (≈ 9.72 µM) |
| CN[C@@H]1[C@H](O[C@H]2[C@H](O[C@H]3[C@H](O)[C@@H](O)[C@H](N=C(N)N)[C@@H](O)[C@@H]3N=C(N)N)O[C@@H](C)[C@]2(O)C=O)O[C@@H](CO)[C@H](O)[C@H]1O [STREPTOMYCIN] | – | – | – | 32 (≈ 55 µM) | – | – | – | – | – | – | – | – | – |
